Bioassay records from PubChem.
This excerpt belongs to a sample that is enriched for hits.
UPR CHOP act = apoptotic UPR (CHOP) activation; CHO-CHOP luciferase reporter, luminescence; percent of tunicamycin response over DMSO baseline; AID 449763; actives 0.34% (n = 330,000); activation, % at 10 µM;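 active means at 10 µM dose, activation of 40% or more, normalized to positive control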;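 further: 100% = tunicamycin at 10 µg/mL and 0% = DMSO alone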
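Material: CHO-CHOP cells, stable luciferase reporter of PERK-eIF2a-CHOP signalling; quantity: 500 reporter cells seeded per well; buffer or medium: F12 medium containing 10% fetal bovine serum; compound: one dose, 10 µM in 0.5% DMSO; incubation: 6 h compound treatment, 37 °C; measured by: Steady-Glo luciferase luminescence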
XBP1 UPR activ = adaptive UPR (XBP1) activation. CHO-XBP1 luciferase reporter, IRE1-XBP1 UPR activation, luminescence; percent of tunicamycin response, DMSO as zero. activation, % at 20 µM. actives 0.33% (n = 330,000);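 active means versus positive control, 20 µM dose yields 30% or more activation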;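 further: 100% = tunicamycin at 10 µg/mL and 0% = DMSO only wells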
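Material: CHO cell line with stable XBP1 luciferase reporter; schedule: 16-18 h cell attachment at 37 °C, then 6 h compound exposure; signal: glow luminescence from Steady-Glo reagent; medium: serum-containing F12 medium, 10% FBS; benchmarks: tunicamycin 10 µg/mL and vehicle-only wells; read-out: percent activation relative to tunicamycin reference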
FXN GAA850 act = activators of GAA850 frataxin (FXN) promoter; HEK293 lucGAA850 FXN promoter luciferase reporter, 24 h; percent of 10 µM SAHA response; activation, % at 6 µM; actives 0.56% (n = 360,000); AID 540364;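 active means activation above the average of all compounds screened plus 3 SD, cutoff fixed separately per campaign, cut at about 7.5% in these data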;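 further: 0% = DMSO wells and 100% = 10 µM SAHA wells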
CHOP inhibitor = CHOP inhibition in unfolded protein response; inhibition, % at 10 µM; actives 3.8% (n = 220,000); CHO-K1 CHOP-promoter luciferase, tunicamycin-induced, 15-18 h;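 active means compounds that reduced the stress-induced luciferase reporter signal by more than about 70% of percent inhibition, limit read from the data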;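 further: 0% = tunicamycin plus vehicle and 100% = wells without tunicamycin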
An asterisk follows results filed as active; · = no result given.

SMILES	UPR CHOP act	XBP1 UPR activ	FXN GAA850 act	CHOP inhibitor
COc1ccc(CCNC(=O)c2cc(-c3cccs3)on2)cc1OC	0.6	11.7	16.3*	4.7
CC(=O)Nc1ccc(C(=O)N2CCCCC2c2cc(C(=O)NC(C)C)no2)cc1 (centres undefined)	·	·	-1.4	·
CC(C)c1nc(Cl)c(C#N)c2c1CCCC2	0.2	-0.3	5.0	84.5*
CC(=O)OC[C@@H]1CN(Cc2ccccc2)C[C@H](n2cnc3c(NC4CCC4)ncnc32)O1	·	·	-0.4	·
COc1ccc2c(c1)c1nc3ccccc3nc1n2CC(=O)OC(C)C	10.1	22.0	0.8	93.9*
CCc1nc(N(CC)CC)c2oc3ccccc3c2n1	0.7	3.9	1.1	91.0*
CCCNC(=O)C1(C)CCCN(Cc2ccccc2-c2ccccc2)C1 (centres undefined)	·	·	0.5	·
Cc1cc2ccccn2c1C(=O)c1ccc(N/N=C/c2ccc(C(=O)O)cc2)c([N+](=O)[O-])c1	·	·	2.0	103.0*
COc1cc2nc(N3CCNCC3)nc(N)c2cc1OC	-1.7	1.9	4.2	70.2*
CC1CCC2(CC1)SCC(=O)N2c1ccc(F)cc1 (centres undefined)	-1.4	-3.1	1.9	-10.6
CCOc1ccccc1C(=O)NCC(=O)N(C)CC(=O)Nc1ccc(N2CCOCC2)cc1	·	·	0.0	·
CCCC(=O)N1CCCC1(C)C(=O)NCc1ccc(SC)cc1 (centres undefined)	·	·	0.0	·
O=C(Cn1ncc2c1-c1ccccc1OC2)Nc1ccc(S(=O)(=O)N2CCCCC2)cc1	2.8	0.2	1.0	86.4*
O=C(NCCCN1CCOCC1)c1ccccc1N1C(=O)[C@@H]2Cc3c([nH]c4ccccc34)C(c3ccccc3)N2C1=O (some centres undefined)	·	·	-4.8	·
Cc1ccccc1CSCCNC(=O)COc1ccc(Cl)cc1	0.0	-2.6	-1.4	75.3*
CCn1c(SCC(=O)Nc2nc(-c3ccc(C)cc3)cs2)nnc1-c1ccccc1	-0.2	0.2	-1.5	40.5
CN1CCc2c(C#N)c(N3CCCCC3)nc(NCc3ccccc3)c2C1	0.4	0.1	-0.5	84.3*
CC(C)c1ccc(NC(=O)Nc2nc(C(N)COCc3ccccc3)cs2)cc1 (centres undefined)	·	·	-1.3	·
Cc1ccc(N2CCN(CC(O)COc3cccc4ccccc34)CC2)cc1 (centres undefined)	-0.7	1.2	0.8	86.0*
CC(=O)c1nn(-c2cccc(Br)c2)cc1C(=O)c1ccccc1	-0.4	2.1	1.4	74.3*
Oc1c(C=Nc2cccnc2)sc2ccccc12	7.2	15.3	0.2	-50.5
COC(=O)c1oc2ccc(Br)cc2c1-n1cccc1	-2.0	1.6	-0.2	44.8
O=c1c2cc(N3CCOCC3)ccc2[nH]c(=S)n1Cc1ccc(Cl)cc1	3.7	0.4	4.3	70.5*
CCc1cc(C(=O)Cc2cnn(-c3ccccc3)c2)c(O)cc1O	-2.2	-2.0	1.4	77.5*
COCC(=O)N(C)C[C@H]1Oc2cc(C#Cc3cccnc3)ccc2S(=O)(=O)N([C@H](C)CO)C[C@H]1C	·	·	-0.4	·
SMILES	UPR CHOP act	XBP1 UPR activ	FXN GAA850 act	CHOP inhibitor
Nc1ccc(C23CC4CC(CC(C4)C2)C3)cc1	-0.8	1.7	0.5	74.7*
COc1ccccc1-c1cnc(C(O)c2ccc(C)cc2)[nH]1 (centres undefined)	·	·	0.3	·
OC(c1ccccc1)C(NCc1ccccc1)c1ccccc1 (centres undefined)	·	·	-1.1	·
O=C(Nc1ccc(Br)cn1)c1coc(=O)c(Br)c1	0.7	-0.8	0.2	-21.8
CCOc1ccccc1NC(=O)CN(c1cc(C)cc(C)c1)S(=O)(=O)c1c(C)noc1C	-1.0	-2.3	-2.0	72.2*
O=[N+]([O-])c1cccc(/C=N/n2c(-c3cccnc3)n[nH]c2=S)c1	3.6	1.2	-0.1	1.2
N#C/C(=C\C=C\c1ccccc1)C(=O)Nc1ccccc1	2.5	4.2	4.0	73.4*
Cc1ccc(N2CCN(CC(O)COc3cccc(C)c3)CC2)cc1 (centres undefined)	-1.7	-1.7	1.7	5.7
COc1cccc(-c2cc3nc(NCc4ccc(C)cc4C)n(C)c(=O)c3s2)c1	·	·	2.4	·
COc1nnc(-c2ccc(N3CCOCC3)c(NC(C)=O)c2)c2ccccc12	-3.2	-1.2	-2.4	-16.4
O=C1c2ccncc2C(=O)N1Cc1cccc(Cl)c1	-0.1	-3.9	2.1	-4.1
O=c1[nH]c(CSc2nc3ccccc3s2)nc2ccccc12	2.5	7.4	0.7	-13.4
CCOc1ccc(N(CC(=O)Nc2cccc(F)c2)S(=O)(=O)c2c(C)noc2C)cc1	-2.6	-5.7	-2.2	71.5*
CCc1ccc(-c2nc(CN3CCC(C(=O)NCc4ccccc4OC)CC3)c(C)o2)cc1	3.2	4.5	0.2	79.2*
O=C1Nc2ccc(Br)cc2C12NNc1ccccc1O2 (centres undefined)	1.9	9.0	-0.2	104.9*
Cc1ccc2nc(/C(C#N)=C\c3ccc(Oc4ccc(C(F)(F)F)cc4[N+](=O)[O-])cc3)[nH]c2c1	0.4	4.0	-0.5	-4.2
COc1ccc(/C=N/NC(=O)c2ccc(Cl)cc2)cc1Cn1cc(Cl)cn1	1.5	-3.5	0.7	85.7*
Cc1cccc(C)c1NC(=O)c1cccc2c1-c1ccccc1C2=O	2.4	2.2	-3.7	78.4*
O=C(OCC(=O)c1c[nH]c2ccccc12)c1cc2ccccc2cc1O	1.9	1.0	1.8	72.6*
O=C(Nc1ccc(S(=O)(=O)Nc2ccccc2)cc1)C1COc2ccccc2O1 (centres undefined)	0.5	-4.0	1.3	84.7*
C(=N\Nc1nc2ccccc2[nH]1)/c1ccc2ncccc2c1	6.0	1.5	-5.0	0.9
COC(=O)c1c(NC(=O)CSc2ncnc3c2cnn3-c2ccccc2Cl)sc2c1CCCC2	-3.1	-2.4	1.8	13.5
C=C(C(=O)Oc1ccccc1C(C)(C)C)c1ccccc1	193.2*	1.1	·	·
O=[N+]([O-])c1ccc(-c2nn(-c3ccccc3)cc2/C=N/n2c(-c3ccncc3)n[nH]c2=S)cc1	2.7	1.4	0.8	94.4*
COc1ccc([C@H]2CN(c3ccc(OC)cc3)C(=O)[C@@H]2CC(=O)Nc2ccccc2)cc1	·	·	0.2	·
